From ChEMBL document CHEMBL5523765, “Peptidic Boronic Acid Plasmodium falciparum SUB1 Inhibitors with Improved Selectivity over Human Proteasome” (J Med Chem, 2024) come the findings set out here.

Assay [1] addresses T1, Subtilisin-like protease 1 (Plasmodium falciparum, UniProt O61142).
T1 sequence (O61142 whole entry): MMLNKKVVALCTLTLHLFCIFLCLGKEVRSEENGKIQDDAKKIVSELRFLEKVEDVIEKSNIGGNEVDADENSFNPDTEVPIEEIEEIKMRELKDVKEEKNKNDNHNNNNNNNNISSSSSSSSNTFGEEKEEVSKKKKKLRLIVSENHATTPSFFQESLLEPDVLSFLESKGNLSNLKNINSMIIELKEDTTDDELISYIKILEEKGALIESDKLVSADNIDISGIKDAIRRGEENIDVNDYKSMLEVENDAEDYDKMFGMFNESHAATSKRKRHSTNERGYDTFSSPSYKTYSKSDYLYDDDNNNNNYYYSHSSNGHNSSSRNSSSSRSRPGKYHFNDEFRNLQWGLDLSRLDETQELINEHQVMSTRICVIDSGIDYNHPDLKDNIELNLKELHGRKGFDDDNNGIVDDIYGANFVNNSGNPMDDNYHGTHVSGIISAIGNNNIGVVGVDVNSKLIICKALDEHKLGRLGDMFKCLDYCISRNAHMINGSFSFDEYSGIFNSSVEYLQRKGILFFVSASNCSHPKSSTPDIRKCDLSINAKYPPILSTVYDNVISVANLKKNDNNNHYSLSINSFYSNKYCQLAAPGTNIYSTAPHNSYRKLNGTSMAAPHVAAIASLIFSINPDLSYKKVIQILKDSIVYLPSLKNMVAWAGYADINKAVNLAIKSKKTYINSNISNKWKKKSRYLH
Kind of assay: Inhibition of recombinant Plasmodium falciparum SUB1 using Ac-CKITAQDDEESC-OH as fluorogenic substrate pre-incubated for 5 mins followed by substrate addition and measured every 3 mins for 60 mins by fluorescence based SpectraMax M5e plate reader. A digest of the protocol: (§1)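 Chymotrypsin-treated recombinant PfSUB1 stock (228 U/mL) was diluted 1:500 in 20 mM Tris-HCl pH 8.2, 150 mM NaCl, 12 mM CaCl2, 25 mM CHAPS. Inhibitor DMSO stocks (500 to 0.01 μM) were diluted 1:100 and preincubated with enzyme for 5 min. Fluorogenic SERA4st1F-6R12 substrate was then added (0.1 μM final), with ex 552/em 580 nm read every 3 min for 60 min.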

The target of assay [2] is T2, Subtilisin-like protease 1 (Plasmodium falciparum) (UniProt O61142).
T2 sequence (whole entry): T1 sequence (O61142 whole entry)
Kind of assay: Inhibition of recombinant Plasmodium falciparum SUB1 using Ac-CKITAQDDEESC-OH as fluorogenic substrate at 1 uM pre-incubated for 5 mins followed by substrate addition and measured every 3 mins for 60 mins by fluorescence based SpectraMax M5e plate reader. Particulars: time 65.0 min.

For assay [3], the target named is T3, Proteasome Macropain subunit MB1 (Homo sapiens, UniProt P28074).
T3 sequence (P28074 whole entry): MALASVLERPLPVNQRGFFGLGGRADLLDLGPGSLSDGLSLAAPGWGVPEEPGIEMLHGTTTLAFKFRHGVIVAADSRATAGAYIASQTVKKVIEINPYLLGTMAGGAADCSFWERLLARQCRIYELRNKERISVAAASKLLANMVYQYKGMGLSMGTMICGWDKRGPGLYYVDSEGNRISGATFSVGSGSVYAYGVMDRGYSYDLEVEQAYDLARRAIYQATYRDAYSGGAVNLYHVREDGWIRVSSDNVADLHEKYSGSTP
Kind of assay: Inhibition of human 20s proteasome beta5 subunit mediated chymotrypsin-like activity using LLVY-R110 as substrate measured every three mins for 1 hr by fluorescence based SpectraMax M5e plate reader. A digest of the protocol: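 Purified human 20S proteasome was diluted in TBS pH 7.4 to a 0.44 μM intermediate stock. Serial DMSO dilutions of inhibitor (1 μL) went into a 100 μL reaction with LLVY-R110 substrate, and 1 μL of proteasome stock was added to start.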

In assay [4] the target is T1, Subtilisin-like protease 1. As to the kind of experiment: Inhibition of Plasmodium falciparum SUB1. A digest of the protocol: as §1
A short description of assay [5]: Selectivity ratio IC50 for human 20s proteasome beta5 subunit mediated chymotrypsin-like activity to IC50 for Plasmodium falciparum SUB1.

Calls of active or inactive are those of the source. The rule behind the calls is not given here.

For the molecule `CC[C@H](C)[C@H](NC(=O)[C@@H](NC(=O)c1ccccc1)C1CCCC1)C(=O)NCC(=O)N[C@@H](C)B(O)O`, the concentration for half-maximal inhibition (IC50) (as a rule, the concentration that gives 50% inhibition) in assay [1] is 3.2 nM. In the case of `CC(C)C[C@H](NC(=O)[C@H](Cc1ccccc1)NC(=O)c1cnccn1)B(O)O`, the inhibition result in assay [2] was “inactive”. Consider `CC[C@H](C)[C@H](NC(=O)[C@@H](NC(=O)c1cc(C)cc(C)c1)C1CCCC1)C(=O)NCC(=O)N[C@H]1CCC(=O)OB1O`, for which, in assay [3], the half-maximal inhibitory concentration (IC50) worked out at 1 µM. Regarding `CC(=O)N[C@H](C(=O)N[C@H](C(=O)NCC(=O)N[C@H]1CCC(=O)OB1O)[C@@H](C)O)C1CCCC1`, the half-inhibitory concentration (IC50) came to 35.6 µM in assay [3] and 18.7 nM in assay [4]. The Ratio IC50 in assay [5] was 1900.

With `CC(=O)N[C@H](C(=O)N[C@H](C(=O)NCC(=O)N[C@@H](C)B(O)O)[C@@H](C)O)C1CCCC1`, the half-maximal inhibitory concentration (IC50) in assay [4] is 9.3 nM.
